Screening data: PubChem BioAssay, The Scripps Research Institute Molecular Screening Center
Shown are actives, neighbours in structure and some others; about 3.3% of the full set was active somewhere.
SIAE inh – human SIAE inhibitors, primary screen, biochemical, fluorescence polarization, FP-Rh probe, 1536-well HTS; Sialate O-acetylesterase (Homo sapiens), Q9HAT2; SIAE FP-Rh probe binding; inhibition, % at 9.66 µM; 0.69% of 370,000 active; AID 1053197, 2014;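 active = inhibition above a cutoff: mean of compounds within the control limits plus 3 SD of those, cut at about 17% in these data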;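 note: 0% = plate median of compound wells and 100% = probe without SIAE protein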
rCAG RNA binder – binders of r(CAG) RNA repeats, primary screen, biochemical, fluorescence; 1.3% of 370,000 active; r(CAG) RNA repeat, TO-PRO-1 dye displacement fluorescence; inhibition, % at 3 µM;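 active = inhibition above the plate cutoff, the mean of all test compounds on that plate plus 3 SD, cut at about 35% in these data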;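 note: 0% = DMSO alone and 100% = 100 µM mitoxantrone as full dye displacement; higher means more dye released from RNA so lower well fluorescence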
mABHD4 FP – ABHD4 inhibitors, primary screen, biochemical, fluorescence polarization, mouse | purified mABHD4, FP-Rh probe fluorescence polarization | inhibition, % at 8.92 µM | (Lyso)-N-acylphosphatidylethanolamine lipase (Mus musculus), Q8VD66 | 0.54% of 370,000 active | AID 720543, 2013;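 active = inhibition exceeding the mean over every tested compound plus 3 SD, cut at about 30% in these data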;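 note: 0% = plate median of compound wells and 100% = S159A mutant with DMSO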
Target sequence (Q8VD66 whole entry, looked up): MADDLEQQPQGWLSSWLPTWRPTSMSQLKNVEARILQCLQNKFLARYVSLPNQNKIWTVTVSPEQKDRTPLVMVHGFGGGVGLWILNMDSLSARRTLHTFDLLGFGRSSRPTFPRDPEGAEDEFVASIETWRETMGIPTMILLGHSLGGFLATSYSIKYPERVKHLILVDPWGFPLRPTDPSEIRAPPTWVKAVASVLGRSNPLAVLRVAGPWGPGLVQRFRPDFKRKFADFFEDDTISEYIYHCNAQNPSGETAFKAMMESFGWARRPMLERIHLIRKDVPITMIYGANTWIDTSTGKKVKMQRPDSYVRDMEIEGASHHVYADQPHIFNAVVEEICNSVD
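Assay system: mABHD4 protein; medium: HEPES pH 7.0, NaCl, Pluronic buffer; dosing: 8.92 µM, single dose; schedule: 45 min + 60 min at 25 °C; signal: FP readout, ex 525 nm / em 598 nm; read-out: normalized percent inhibition of probe labeling; repeats: single replicate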
PRMT1 FP inh – PRMT1 methyltransferase inhibitors, primary screen, biochemical, fluorescence polarization; Protein arginine N-methyltransferase 1 (Homo sapiens), Q99873; recombinant PRMT1, activity-based probe fluorescence polarization; inhibition, % at 2.79 µM; 1.3% of 370,000 active; AID 652257, 2013;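 active = inhibition above about 21% made by adding two undisclosed values, limit read from the data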
Target sequence (Q99873 whole entry, looked up): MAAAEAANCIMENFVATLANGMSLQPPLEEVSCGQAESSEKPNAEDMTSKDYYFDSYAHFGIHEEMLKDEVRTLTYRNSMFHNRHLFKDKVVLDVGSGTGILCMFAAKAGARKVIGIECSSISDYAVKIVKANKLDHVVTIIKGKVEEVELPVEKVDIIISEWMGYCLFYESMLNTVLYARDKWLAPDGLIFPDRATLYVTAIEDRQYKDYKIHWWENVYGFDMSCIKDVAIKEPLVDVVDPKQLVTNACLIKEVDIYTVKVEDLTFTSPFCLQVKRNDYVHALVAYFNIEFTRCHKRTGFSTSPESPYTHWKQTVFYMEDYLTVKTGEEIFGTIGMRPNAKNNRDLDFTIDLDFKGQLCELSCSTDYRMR
TCR-CD3 inh – inhibitors of human TCR-CD3 interaction, primary screen, biochemical, fluorescence, TAMRA-labeled TCR probe | T-cell receptor (TCR) | 0.37% of 360,000 active | inhibition, % at 9.4 µM; in the data active = inhibition above about 19%;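 note: recombinant mutant TCR 2C K166C tagged with TAMRA read by polarization; 0% = receptor in buffer alone and 100% = receptor with positive control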
PRMT1 confirm – PRMT1 methyltransferase inhibitors, confirmation, biochemical, fluorescence polarization, triplicate; shares compounds with PRMT1 FP inh; recombinant His-PRMT1, activity-based probe fluorescence polarization; inhibition, % at 2.79 µM; 42% of 3,300 active; AID 687036, 2013;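 active = mean inhibition across replicates above the hit cutoff derived for the earlier primary screen, cut at about 22% in these data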
* hit, by the source's call.

How did COc1ccc(NS(=O)(=O)c2ccc(N3CCCC3)c(NC(=S)Nc3ccc(SC(F)F)cc3)c2)cc1 do in these assays?
SIAE inh: -6.7; rCAG RNA binder: 16.2; mABHD4 FP: 0.9; PRMT1 FP inh: 29.1*; TCR-CD3 inh: -4.0; PRMT1 confirm: 3.3

Results for COc1ccc([N+](=O)[O-])cc1NC(=O)CSc1nc(C)cc(C)n1 ?
SIAE inh: 7.9; rCAG RNA binder: 11.9; mABHD4 FP: -9.9; PRMT1 FP inh: 54.3*; TCR-CD3 inh: -5.2; PRMT1 confirm: 44.6*

What do the screens show for `O=C1CCSc2c1ccc1ccccc21`?
SIAE inh: -5.3; rCAG RNA binder: 0.7; mABHD4 FP: -9.1; PRMT1 FP inh: 29.3*; TCR-CD3 inh: -2.2; PRMT1 confirm: -1.5

What do the screens show for `O=C(O)/C=C/c1cn(-c2ccccc2)nc1-c1cccc([N+](=O)[O-])c1`?
SIAE inh: -7.9; rCAG RNA binder: 11.9; mABHD4 FP: 1.6; PRMT1 FP inh: -2.9; TCR-CD3 inh: 4.2

Results for O=C(CSC1=NCCS1)Nc1ccc(S(=O)(=O)NC2CCCCC2)cc1 ?
SIAE inh: 0.8; rCAG RNA binder: 8.6; mABHD4 FP: -12.2; PRMT1 FP inh: 29.3*; TCR-CD3 inh: 2.8; PRMT1 confirm: 26.1*

Results for CCCN1CCc2c(sc(NC(=S)NC(=O)c3ccccc3)c2C#N)C1 ?
SIAE inh: -3.2; rCAG RNA binder: 16.0; mABHD4 FP: 7.1; PRMT1 FP inh: 35.8*; TCR-CD3 inh: -11.1; PRMT1 confirm: 1.7

What do the screens show for `Cc1nc2scc(-c3ccccc3)c2c(=O)n1N=C1C=CC(=O)C=C1`?
SIAE inh: 15.7; rCAG RNA binder: 3.1; mABHD4 FP: 9.8; PRMT1 FP inh: 89.9*; TCR-CD3 inh: -1.3; PRMT1 confirm: 93.7*

What do the screens show for `O=C(CSC1=NCCS1)Nc1ccc(S(=O)(=O)N2CCCCCC2)cc1`?
SIAE inh: -32.6; rCAG RNA binder: 7.9; mABHD4 FP: -15.5; PRMT1 FP inh: 38.1*; TCR-CD3 inh: 5.4; PRMT1 confirm: 51.5*

What do the screens show for `CSCc1cc(N(C)c2ccccc2)nc(-c2ccccc2)n1`?
SIAE inh: 1.1; rCAG RNA binder: -4.0; mABHD4 FP: -3.9; PRMT1 FP inh: 1.5; TCR-CD3 inh: 6.5

What do the screens show for `Cc1ccc(S(=O)(=O)CCSC(=N)N)cc1`?
SIAE inh: 2.9; rCAG RNA binder: -5.4; mABHD4 FP: -1.0; PRMT1 FP inh: 25.0*; TCR-CD3 inh: 5.6; PRMT1 confirm: 6.8

Results for CN(CCc1ccccc1)C(=O)c1ccc2c(c1)ncn2C1CCCCC1 ?
SIAE inh: -2.9; rCAG RNA binder: 2.3; mABHD4 FP: 3.8; PRMT1 FP inh: 5.9

Results for O=C(NCCc1ccccc1)OCc1cn(Cc2cccc(C(F)(F)F)c2)nn1 ?
SIAE inh: 3.5; rCAG RNA binder: -1.7; mABHD4 FP: -3.2; PRMT1 FP inh: 1.9

How did CCOc1ccc(/C=N/n2c(-c3ccccc3)n[nH]c2=S)cc1 do in these assays?
SIAE inh: 10.6; rCAG RNA binder: 18.0; mABHD4 FP: -7.5; PRMT1 FP inh: 17.4; TCR-CD3 inh: -8.5

Results for CCCCCCCCN1C(=O)[C@@H](CC(=O)NCCc2ccccc2OC)C[C@@]2(C(=O)OC)C1=C[C@H](COCc1ccccc1)O[C@@H]2C ?
SIAE inh: 0.0; rCAG RNA binder: 2.2; mABHD4 FP: 0.4; PRMT1 FP inh: 0.0

Results for O=C(Cc1csc(NC(=O)Nc2cccc(Cl)c2)n1)NCc1cccnc1 ?
SIAE inh: -3.3; rCAG RNA binder: 33.3; mABHD4 FP: -5.9; PRMT1 FP inh: -2.8; TCR-CD3 inh: -3.4

Results for C#CCNC(=O)C[C@H]1C[C@@]2(C(=O)OC)C(=C[C@H](COCc3ccccc3)O[C@@H]2C)N(Cc2ccccc2)C1=O ?
SIAE inh: 11.0; rCAG RNA binder: 5.4; mABHD4 FP: 6.9; PRMT1 FP inh: 0.8

Results for COc1ccc(S(=O)(=O)N[C@H]2CC[C@H](CCNC(=O)c3ccccc3F)O[C@@H]2CO)cc1 ?
SIAE inh: -1.3; rCAG RNA binder: 2.2; mABHD4 FP: -5.6; PRMT1 FP inh: 7.1; TCR-CD3 inh: 6.4

Results for Cc1ccc(-c2nc(N)sc2CC(=O)OCC(=O)N2C(C)CCCC2C)cc1 (stereo unspecified) ?
SIAE inh: -3.2; rCAG RNA binder: 2.5; mABHD4 FP: -3.1; PRMT1 FP inh: 48.6*; TCR-CD3 inh: -2.3; PRMT1 confirm: 0.7

Results for CCOC(=O)CCc1n[nH]c(=O)[nH]c1=O ?
SIAE inh: 5.5; rCAG RNA binder: 0.5; mABHD4 FP: -0.4; PRMT1 FP inh: -2.1; TCR-CD3 inh: -2.6

Results for Cc1cc(N2CCC[C@@H]2C)nc2ccccc12 ?
SIAE inh: 12.0; mABHD4 FP: -7.2; PRMT1 FP inh: 6.8

How did O=C(CC(c1ccco1)S(=O)(=O)c1ccccc1)c1ccc(F)cc1 (stereo unspecified) do in these assays?
SIAE inh: 11.8; rCAG RNA binder: 2.9; mABHD4 FP: 12.5; PRMT1 FP inh: 28.5*; TCR-CD3 inh: -0.1; PRMT1 confirm: 22.3*

How did O=C(O)c1cc(-c2ccc(/C=C3\NC(=O)N(c4ccc(Cl)cc4)C3=O)o2)ccc1Cl do in these assays?
SIAE inh: -1.5; rCAG RNA binder: 25.9; mABHD4 FP: 15.1; PRMT1 FP inh: 26.6*; TCR-CD3 inh: -15.2; PRMT1 confirm: 21.7*

How did CC(=O)Nc1sc2c(c1-c1nc3ccccc3s1)CCN(C(C)=O)C2 do in these assays?
SIAE inh: 12.7; mABHD4 FP: 8.9; PRMT1 FP inh: 18.5

Results for Cc1ccccc1/C=N/n1c(-c2cc(-c3ccccc3)n[nH]2)n[nH]c1=S ?
SIAE inh: 0.7; rCAG RNA binder: 30.8; mABHD4 FP: 3.1; PRMT1 FP inh: 15.9; TCR-CD3 inh: -1.7

Results for CCN(C(=O)COc1cccc2cccnc12)C1CCS(=O)(=O)C1 (stereo unspecified) ?
SIAE inh: 2.5; rCAG RNA binder: 1.2; mABHD4 FP: 3.5; PRMT1 FP inh: 32.8*; TCR-CD3 inh: -3.8; PRMT1 confirm: 4.2

Results for Cc1ccc(NC(=O)Cn2nnc(-c3ccccc3F)n2)c(C)c1 ?
SIAE inh: 2.8; rCAG RNA binder: 2.6; mABHD4 FP: -2.6; PRMT1 FP inh: -0.2
